The values below come from ChEMBL document CHEMBL3045714, “Insect antifeedants from tropical plants: structures of dumnin and dumsenin” (2004).

Common to all, as to type: functional
In experiment [1] the test system is Spodoptera frugiperda. Briefly: Antifeedant activity against second-instar larvae of Spodoptera frugiperda (fall armyworm) assessed as concentration required for 95 % protection of host plant substrate after 48 hr by leaf disk assay. The method in brief: (§1)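 Leaf disks (1 cm²) punched from glandless cotton cultivar, randomized, 12 per Petri dish on moistened filter paper; alternate disks treated on upper surface with 25 μL acetone or 0–100 μg sample in 25 μL acetone. Three larvae per dish, 22 °C, dark, 48 h; percent disk area eaten vs control scored visually. PC50/PC95 = ca. 50/95% protection; triplicate on separate occasions, mean.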

In experiment [2] the test system is Pectinophora gossypiella. The experiment is described as follows: Antifeedant activity against second-instar larvae of Pectinophora gossypiella (pink bollworm) assessed as concentration required for 95 % protection of host plant substrate after 48 hr by leaf disk assay. The essentials:
as §1

The test system of experiment [3] is Spodoptera frugiperda. Briefly: Antifeedant activity against second-instar larvae of Spodoptera frugiperda (fall armyworm) assessed as concentration required for 50 % protection of host plant substrate after 48 hr by leaf disk assay. The essentials: as §1
Experiment [4] has as its system Pectinophora gossypiella. The experiment is described as follows: Antifeedant activity against second-instar larvae of Pectinophora gossypiella (pink bollworm) assessed as concentration required for 50 % protection of host plant substrate after 48 hr by leaf disk assay. The method in brief: as §1

With `CC(=O)O[C@H]1[C@H](OC(C)=O)[C@@]2(C)C(=CC[C@@H]2c2ccoc2)[C@@]2(C)C(=O)C[C@H]3C(C)(C)O[C@]4(O)C(=O)CC[C@]34[C@@H]12` [DUMSENIN], the PC95 in the experiment with Spodoptera frugiperda [1] stood at 4 µg/mL; in the experiment on Pectinophora gossypiella [2] it was 8 µg/mL. Moreover, the PC50 with Spodoptera frugiperda [3] worked out at 1 µg/mL; with Pectinophora gossypiella [4], 2 µg/mL.
With `CC(=O)O[C@H]1[C@H](OC(C)=O)[C@]2(C)[C@@H](c3ccoc3)C[C@@H]3O[C@@]32[C@@]2(C)[C@H](OC(=O)CC(C)C)C[C@H]3C(C)(C)O[C@]4(O)C(=O)CC[C@]34[C@@H]12` [DUMSIN], the PC95 in the experiment on Pectinophora gossypiella [2] stood at 8 µg/mL. Moreover, in the experiment on Pectinophora gossypiella [4], the PC50 was 1 µg/mL.
Consider `CC(=O)O[C@H]1[C@H](OC(C)=O)[C@]2(C)[C@@H](c3ccoc3)C[C@@H]3O[C@@]32[C@@]2(C)[C@H](OC(=O)Cc3ccccc3)C[C@H]3C(C)(C)O[C@]4(O)C(=O)CC[C@]34[C@@H]12` [DUMNIN], for which, in the experiment on Pectinophora gossypiella [2], the PC95 was 16 µg/mL. For the same molecule, the PC50 with Pectinophora gossypiella [4] came to 1 µg/mL.
For `CC(=O)O[C@@H]1[C@@H]2[C@@]34CC(=O)C[C@@H]3OC(C)(C)[C@@H]4CC(=O)[C@@]2(C)[C@@]23O[C@@H]2C[C@H](c2ccoc2)[C@]3(C)[C@H]1OC(C)=O` [ZUMSIN], the PC95 in the experiment with Spodoptera frugiperda [1] turned out to be 16 µg/mL; with Pectinophora gossypiella [2] it was 8 µg/mL. In addition, the PC50 with Spodoptera frugiperda [3] was 2 µg/mL; with Pectinophora gossypiella [4] it was 1 µg/mL.
